Measurements from ChEMBL document CHEMBL4316597, “Design, Synthesis, and Biological Evaluation of Itaconic Acid Derivatives as Potential Anti-Influenza Agents” (J Med Chem, 2019).
Calls of active or inactive are those of the source. The rule behind the calls is not given here.

Assays:
[1] = tested on: Influenza A virus; assay: Antiviral activity against Influenza A virus (A/WSN/33) infected in MDCK cells assessed as inhibition of virus-induced cytopathic effects at 10 uM after 36 hrs by microscopic analysis; format: functional, organism-based; settings: A/WSN/1933(H1N1)
Method in brief: (§1)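 MDCK cells (2 × 10^5/well) grown 16–24 h, infected with A/WSN/33 at MOI 0.5 for 1 h, rinsed twice with DPBS, then kept in serum-free E0 with 10 μM compound at 37 °C. Cell morphology checked by light microscopy at 12 and 36 h pi. Drug-only and virus-only arms included; three repetitions.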

[2] = tested on: MDCK; assay: Cytotoxicity against MDCK cells at 10 uM after 12 to 36 hrs by microscopic analysis; format: cell-based, Canis lupus familiaris; settings: dog; method in brief: as §1
[3] = tested on: Influenza A virus; assay: Antiviral activity against Influenza A virus (A/WSN/33) infected in MDCK cells at 10 uM added at 6 hrs to 9 hrs post infection and measured after 9 hrs by plaque assay; format: functional, organism-based; settings: A/WSN/1933(H1N1)
Method in brief: (§2)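 MDCK monolayers exposed to compound (1 or 10 μM) over windows of −3, −1, 0, 3 or 6 to 9 h pi. A/WSN/33 adsorbed at MOI 0.1 from −1 to 0 h, then removed with a PBS wash. Supernatant taken at 9 h pi and titred by plaque assay, normalised to virus-only (100%). Average of three independent experiments.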

[4] = Cytotoxicity against human RD cells assessed as cell death after 72 hrs by MTT assay; format: cell-based
Method in brief: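 MDCK or RD cells at 2 × 10^4/well in E10, overnight at 37 °C/5% CO2, DPBS wash, then exposed to graded compound concentrations for 72 h. MTT added for 3 h, formazan dissolved in DMSO, absorbance read at 570 nm. CC50 (50% cell death) by Reed–Muench.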

[5] = Selectivity ratio of CC50 for MDCK cells to EC50 for Influenza A virus A/TW/01061/14; format: toxicity; settings: dog, read-out: Ratio CC50/EC50
Method in brief: (§3)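 MDCK cells (2 × 10^4/well, E10, 16–24 h) infected at nine-fold TCID50 with compound for 72 h, 37 °C, 5% CO2. Cells were fixed in 4% paraformaldehyde and stained with crystal violet; EC50 is from Reed–Muench. For CC50, cells had compound alone for 72 h, then MTT 3 h, DMSO, A570, Reed–Muench. SI = CC50/EC50; three independent experiments.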

[6] = target: Hemagglutinin (Influenza A virus) (UniProt B4URE7); assay: Inhibition Influenza A virus (A/WSN/33) HA infected in guinea pig RBC assessed as reduction in hemagglutination at serial dilution from 50 uM after 1 hr by HAI assay; settings: Influenza A virus (A/WSN/1933(H1N1))
Method in brief: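 Virus titrated on 0.5% guinea pig RBCs to define 1 HA unit; 4 HA units used. Compound two-fold serially diluted from 50 µM and mixed with virus for 30 min at room temperature, or tested without virus for direct agglutination. 0.5% RBCs then added and agglutination scored after 1 h. DMSO/RBC-only and virus-only controls included.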

[7] = tested on: Influenza A virus; assay: Antiviral activity against Influenza A virus (A/WSN/33) infected in MDCK cells assessed as reduction in virus-induced cytopathic effect after 72 hrs by crystal violet-staining based assay; format: functional, organism-based; settings: A/WSN/1933(H1N1)
Method in brief: (§4)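 Cells seeded at 2 × 10^4/well in E10 (DMEM, 10% FBS), 16–24 h at 37 °C/5% CO2, washed with DPBS, then infected at nine-fold TCID50 with or without serial compound concentrations. Influenza is run in MDCK and enterovirus/rhinovirus in RD. Incubated 72 h, fixed in 4% paraformaldehyde, stained with 0.1% crystal violet, and read for cell density. EC50 = 50% CPE inhibition by Reed–Muench; mean ± S.D. of at least three runs.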

[8] = Selectivity ratio of CC50 for MDCK cells to EC50 for Influenza A virus (A/WSN/33); format: toxicity; settings: dog, read-out: Ratio CC50/EC50
Method in brief: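 SI is calculated as CC50 (MDCK, 72 h MTT) divided by EC50 (72 h crystal-violet CPE assay in MDCK).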

[9] = tested on: Influenza A virus; assay: Inhibition of viral protein synthesis in Influenza A virus (A/WSN/33) infected in MDCK cells assessed as effect on NP protein level at 10 uM measured up to 9 hrs post infection by Western blot analysis; format: functional, organism-based; settings: A/WSN/1933(H1N1)
Method in brief: (§5)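 MDCK cells (5 × 10^5/well) infected with A/WSN/33 at MOI 0.1, washed twice, then held in E0 with or without 10 μM compound. Lysed in Triton X-100/deoxycholate buffer, equal protein separated by SDS-PAGE, and immunoblotted for viral proteins with GAPDH as loading control. Time-course harvests up to 9 h pi.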

[10] = tested on: Influenza A virus; assay: Inhibition of viral RNA synthesis in Influenza A virus (A/WSN/33) infected in MDCK cells assessed as effect on matrix protein 1 RNA level at 10 uM measured up to 9 hrs post infection by RT-qPCR analysis; format: functional, organism-based; settings: A/WSN/1933(H1N1)
Method in brief: (§6)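 MDCK monolayers (5 × 10^5/well) infected with A/WSN/33, then given 10 μM compound during or after infection. Total RNA extracted with TRIzol at 0, 3, 6 and 9 h pi. Viral RNA quantified by RT-qPCR with M1-specific primers, GAPDH used for quantitative standards. Representative of three independent experiments.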

[11] = tested on: Enterovirus; assay: Antiviral activity against Rhinovirus 71803 infected in human RD cells after 72 hrs by crystal violet-staining based assay; format: functional, organism-based; settings: Enterovirus, 71803, RD; method in brief: as §4
[12] = Selectivity ratio of CC50 for MDCK cells to EC50 for Influenza A virus A/TW/3446/02 (H3N2); format: toxicity; settings: dog, read-out: Ratio CC50/EC50; method in brief: as §3
[13] = tested on: Influenza A virus; assay: Antiviral activity against Influenza A virus (A/WSN/33) infected in MDCK cells at 10 uM added at 3 hrs to 9 hrs post infection and measured after 9 hrs by plaque assay; format: functional, organism-based; settings: A/WSN/1933(H1N1); method in brief: as §2
[14] = tested on: Enterovirus; assay: Antiviral activity against Rhinovirus 71903 infected in human RD cells after 72 hrs by crystal violet-staining based assay; format: functional, organism-based; settings: Enterovirus, 71903, RD; method in brief: as §4
[15] = tested on: Influenza A virus; assay: Inhibition of viral RNA synthesis in Influenza A virus (A/WSN/33) infected in MDCK cells at 10 uM measured up to 9 hrs post infection by RT-qPCR analysis; format: functional, organism-based; settings: A/WSN/1933(H1N1); method in brief: as §6
[16] = tested on: enterovirus D68; assay: Antiviral activity against Enterovirus D68 TW/2795/2014 clade B3 infected in human RD cells after 72 hrs by crystal violet-staining based assay; format: functional, organism-based; settings: Enterovirus D, TW/2795/2014 clade B3, RD; method in brief: as §4
[17] = tested on: Enterovirus A71; assay: Antiviral activity against Enterovirus A71 TW/2231/1998 infected in human RD cells after 72 hrs by crystal violet-staining based assay; format: functional, organism-based; settings: Enterovirus A, TW/2231/1998, RD; method in brief: as §4
[18] = tested on: Influenza A virus; assay: Antiviral activity against Influenza A virus (A/WSN/33) infected in MDCK cells at 10 uM added at -1 hrs to 9 hrs post infection and measured after 9 hrs by plaque assay; format: functional, organism-based; settings: A/WSN/1933(H1N1); method in brief: as §2
[19] = tested on: Influenza A virus; assay: Inhibition of viral protein synthesis in Influenza A virus (A/WSN/33) infected in MDCK cells assessed as effect on NS1 protein level at 10 uM measured up to 9 hrs post infection by Western blot analysis; format: functional, organism-based; settings: A/WSN/1933(H1N1); method in brief: as §5
[20] = Selectivity ratio of CC50 for MDCK cells to EC50 for Influenza A virus A/TW/00642/14; format: toxicity; settings: dog, read-out: Ratio CC50/EC50; method in brief: as §3
[21] = tested on: Influenza A virus; assay: Antiviral activity against pandemic Influenza A virus A/TW/90206/09 (H1N1) SO4 infected in MDCK cells after 72 hrs by crystal violet-staining based assay; format: functional, organism-based; settings: A/TW/90206/09 (H1N1) SO4, MDCK; method in brief: as §4

Hemagglutinin (Influenza A virus), sequence (B4URE7 as listed by the source): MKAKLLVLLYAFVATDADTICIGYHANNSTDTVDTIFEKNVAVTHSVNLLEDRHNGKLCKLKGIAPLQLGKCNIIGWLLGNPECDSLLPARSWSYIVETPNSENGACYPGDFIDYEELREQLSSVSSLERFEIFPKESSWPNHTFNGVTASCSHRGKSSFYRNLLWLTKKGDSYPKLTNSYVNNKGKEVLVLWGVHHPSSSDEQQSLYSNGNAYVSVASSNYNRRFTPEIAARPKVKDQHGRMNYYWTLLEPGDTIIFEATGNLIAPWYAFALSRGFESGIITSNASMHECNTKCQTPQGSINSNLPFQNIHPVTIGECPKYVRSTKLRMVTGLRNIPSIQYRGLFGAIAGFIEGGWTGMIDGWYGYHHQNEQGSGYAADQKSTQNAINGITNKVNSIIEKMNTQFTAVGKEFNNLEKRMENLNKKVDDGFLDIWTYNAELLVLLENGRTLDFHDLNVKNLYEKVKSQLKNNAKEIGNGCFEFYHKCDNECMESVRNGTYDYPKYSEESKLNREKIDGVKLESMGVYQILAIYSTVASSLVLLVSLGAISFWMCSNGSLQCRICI

In the case of `C=C(CC(=O)Nc1ccc(F)cc1F)C(=O)Nc1ccc(F)cc1F`, the Activity [1] is reported as “Active”, the Activity [2] is reported as “Non-Toxic” and the Activity [3] is reported as “inactive”. For the same compound, the CC50 at 72 h [4] was 74.6 µM, the selectivity ratio [5] was 21 and the inhibition [6] was “inactive”. The EC50 [7] was 2.84 µM, the selectivity ratio [8] was 29.8 and the inhibition [9] was “inactive”. For the same compound, the inhibition [10] was “inactive”, the EC50 [11] was greater than 50 µM and the selectivity ratio [12] was 18. For the same compound, the Activity [13] was “Active”, the EC50 [14] was greater than 50 µM and the inhibition [15] was “inactive”. For the same compound, the EC50 [16] was greater than 50 µM, the EC50 [17] was 4.5 µM and the Activity [18] was “Active”. For the same compound, the inhibition [19] was “inactive”, the selectivity ratio [20] was 25 and the EC50 [21] was 2.98 µM.
